Reference: ChEMBL document CHEMBL1142927, “Novel 3-iodo-8-ethoxypyrazolo[5,1-c][1,2,4]benzotriazine 5-oxide as promising lead for design of alpha5-inverse agonist useful tools for therapy of mnemonic damage” (Bioorg Med Chem, 2007)
Active and inactive are the calls of the source. No cut-off for these calls is given here.

Test system: Mus musculus
Assay: Decrease in ethanol-induced sleeping time in CD1 Albino mouse at 10 mg/kg, po relative to control
Format: functional, organism-based
Parameters: dose 10 mg/kg
Method in brief: (§1)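 Male CD-1 mice given drug po in 1% CMC, then ethanol 4 g/kg ip 30 min later. Sleep time taken as duration of loss of righting reflex, capped at 210 min. Means ± SEM of 5–16 mice; ANOVA with Fischer's test versus controls.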

SMILES | Activity
CCOc1ccc2c(c1)n1ncc(I)c1n[n+]2[O-] | Active

Test system: Mus musculus
Assay: Decrease in ethanol-induced sleeping time in CD1 Albino mouse at 3 mg/kg, po relative to control
Format: functional, organism-based
Parameters: dose 3 mg/kg
Method in brief: as §1

SMILES | Activity
CCOc1ccc2c(c1)n1ncc(I)c1n[n+]2[O-] | Active

Species: Mus musculus
Assay: Anxiogenic-like effect in CD1 Albino mouse assessed as decrease in time spent in light compartment in light-dark box test
Format: functional, organism-based
Method in brief: (§2)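 Light/dark box test in male CD-1 mice dosed 30 min beforehand in 1% CMC vehicle. Number of transfers between compartments and time spent in the illuminated side counted over 5 min. Statistics by ANOVA with Fischer's test versus controls.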

SMILES | Activity
CCOc1ccc2n[n+]([O-])c3c(I)cnn3c2c1 | Active
CCOc1ccc2c(c1)n1ncc(I)c1n[n+]2[O-] | Active

Test system: Mus musculus
Assay: Effect on motor coordination in CD1 Albino mouse assessed as number of falls in 30 secs at 3 mg/kg, po […] by rotarod test relative to control
Format: functional

SMILES | Activity
CCOc1ccc2nnc3c(I)cnn3c2c1 | 0.3
CN1C(=O)CN=C(c2ccccc2)c2cc(Cl)ccc21 [DIAZEPAM] | 1.2
CCOc1ccc2c(c1)n1ncc(I)c1n[n+]2[O-] | 0.2

Test system: Mus musculus
Assay: Anxiogenic-like effect in CD1 Albino mouse assessed as decrease in number of transfers from one compartment to another at 10 mg/kg in light-dark box test
Format: functional, organism-based
Parameters: dose 10 mg/kg
Method in brief: as §2

SMILES | Activity
CCOc1ccc2c(c1)n1ncc(I)c1n[n+]2[O-] | Active

Target: not listed separately
Assay: Displacement of [3H]flumazenil from bovine brain cortex GABAA/Bz receptor
Parameters: species or system Bos taurus
Method in brief: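 Bovine cerebral cortex membranes in 50 mM Tris-citrate pH 7.4, [3H]Ro 15-1788 (70.8 Ci/mmol) as radioligand. […] At least six concentrations used, curve-fitted, Ki by Cheng–Prusoff; means ± SEM of five determinations in triplicate.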

SMILES | Ki [nM]
CCCCOc1ccc2c(c1)n1ncc(I)c1n[n+]2[O-] | 5.4
[O-][n+]1nc2c(I)cnn2c2cc(O)ccc21 | 1700
CCOc1ccc2nnc3c(I)cnn3c2c1 | 18
COCCOc1ccc2c(c1)n1ncc(I)c1n[n+]2[O-] | 37
CC(C)Oc1ccc2c(c1)n1ncc(I)c1n[n+]2[O-] | 42
CCCCCOc1ccc2c(c1)n1ncc(I)c1n[n+]2[O-] | 6.5
[O-][n+]1nc2c(Br)cnn2c2cc(I)ccc21 | 81
CN1C(=O)CN=C(c2ccccc2)c2cc(Cl)ccc21 [DIAZEPAM] | 10
C#CCOc1ccc2c(c1)n1ncc(I)c1n[n+]2[O-] | 0.8
CCOc1ccc2c(c1)n1ncc(Br)c1n[n+]2[O-] | 36.9
COc1ccc2c(c1)n1ncc(I)c1n[n+]2[O-] | 13.5
CSc1ccc2c(c1)n1ncc(I)c1n[n+]2[O-] | 15.8
[O-][n+]1nc2c(Br)cnn2c2cc(Cl)ccc21 | 120
[O-][n+]1nc2c(Cl)cnn2c2cc(Cl)ccc21 | 374
Clc1ccc2nnc3c(I)cnn3c2c1 | 22.8
Cc1ccc2c(c1)n1ncc(Cl)c1n[n+]2[O-] | 196

SMILES | Ki [nM]
CCOc1ccc2n[n+]([O-])c3c(Br)cnn3c2c1 | 15.6
CCOc1ccc2n[n+]([O-])c3c(I)cnn3c2c1 | 1.7
[O-][n+]1nc2c(I)cnn2c2cc(I)ccc21 | 14
CCOc1ccc2c(c1)n1ncc(Cl)c1n[n+]2[O-] | 160
Cc1ccc2c(c1)n1ncc(Br)c1n[n+]2[O-] | 53.2
[O-][n+]1nc2c(Br)cnn2c2cc(Br)ccc21 | 73
[O-][n+]1nc2c(I)cnn2c2cc(OCCCl)ccc21 | 62
[O-][n+]1nc2c(Cl)cnn2c2cc(Br)ccc21 | 332
[O-][n+]1nc2c(I)cnn2c2cc(Br)ccc21 | 14
CN(C)CCOc1ccc2c(c1)n1ncc(I)c1n[n+]2[O-] | 233
[O-][n+]1nc2c(Cl)cnn2c2cc(I)ccc21 | 202
CCCOc1ccc2c(c1)n1ncc(I)c1n[n+]2[O-] | 12
[O-][n+]1nc2c(I)cnn2c2cc(OCC3CC3)ccc21 | 7.6
CCOc1ccc2c(c1)n1ncc(I)c1n[n+]2[O-] | 4.8
Cc1ccc2c(c1)n1ncc(I)c1n[n+]2[O-] | 12

Test system: Mus musculus
Assay: Anticonvulsant activity against pentylenetetrazole-induced seizure in CD1 Albino mouse at 30 mg/kg, po
Format: functional
Method in brief: (§3)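 Male CD-1 mice (22–24 g) dosed po in 1% carboxymethylcellulose (10 ml/kg); PTZ 90 mg/kg sc given 30 min later. Occurrence of clonic generalized convulsions noted over 30 min and expressed as percent of animals protected; latency (s) also recorded. Means ± SEM; ANOVA with Scheffe post-hoc test, Student's two-tailed t-test for pairs of means.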

SMILES | Activity [%]
CCOc1ccc2nnc3c(I)cnn3c2c1 | 0
CCOc1ccc2c(c1)n1ncc(I)c1n[n+]2[O-] | 0

Test system: Mus musculus
Assay: Effect on motor coordination in CD1 Albino mouse assessed as number of falls in 30 secs at 10 mg/kg, po […] by rotarod test relative to control
Format: functional

SMILES | Activity
CCOc1ccc2nnc3c(I)cnn3c2c1 | 0.7
CCOc1ccc2n[n+]([O-])c3c(I)cnn3c2c1 | 0.4
CCOc1ccc2c(c1)n1ncc(I)c1n[n+]2[O-] | 0.2

Test system: Mus musculus
Assay: Effect on learning and memory performance in CD1 Albino mouse assessed as cognition enhancement at 3 mg/kg, po
Format: functional, organism-based
Parameters: dose 3 mg/kg
Method in brief: (§4)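 Passive avoidance test in male CD-1 mice dosed po 30 min before training, with retention tested 24 h later. Read-out was the difference in latency (s) to enter the dark compartment between training and retention. Means ± SEM of 9–10 mice; ANOVA with Fischer's test.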

SMILES | Activity
CCOc1ccc2n[n+]([O-])c3c(I)cnn3c2c1 | Active
CCOc1ccc2c(c1)n1ncc(I)c1n[n+]2[O-] | Active

Target: GABA-A receptor alpha-5/beta-2/gamma-2 (Rattus norvegicus)
Assay: Displacement of [3H]Ro-151788 from rat recombinant GABA alpha-5-beta-2-gamma-2 receptor expressed in HEK293 cells

SMILES | Ki [nM]
CCOc1ccc2nnc3c(I)cnn3c2c1 | 95
CCOc1ccc2n[n+]([O-])c3c(I)cnn3c2c1 | 70
CCOc1ccc2c(c1)n1ncc(I)c1n[n+]2[O-] | 99

Test system: Mus musculus
Assay: Effect on motor coordination in CD1 Albino mouse assessed as number of falls in 30 secs at 30 mg/kg, po […] by rotarod test relative to control
Format: functional

SMILES | Activity
CCOc1ccc2n[n+]([O-])c3c(I)cnn3c2c1 | 0.6
CCOc1ccc2c(c1)n1ncc(I)c1n[n+]2[O-] | 0.2

Target: GABA-A receptor; alpha-1/beta-2/gamma-2 (Rattus norvegicus, UniProt P18508+P62813+P63138)
Sequence (P18508 whole entry): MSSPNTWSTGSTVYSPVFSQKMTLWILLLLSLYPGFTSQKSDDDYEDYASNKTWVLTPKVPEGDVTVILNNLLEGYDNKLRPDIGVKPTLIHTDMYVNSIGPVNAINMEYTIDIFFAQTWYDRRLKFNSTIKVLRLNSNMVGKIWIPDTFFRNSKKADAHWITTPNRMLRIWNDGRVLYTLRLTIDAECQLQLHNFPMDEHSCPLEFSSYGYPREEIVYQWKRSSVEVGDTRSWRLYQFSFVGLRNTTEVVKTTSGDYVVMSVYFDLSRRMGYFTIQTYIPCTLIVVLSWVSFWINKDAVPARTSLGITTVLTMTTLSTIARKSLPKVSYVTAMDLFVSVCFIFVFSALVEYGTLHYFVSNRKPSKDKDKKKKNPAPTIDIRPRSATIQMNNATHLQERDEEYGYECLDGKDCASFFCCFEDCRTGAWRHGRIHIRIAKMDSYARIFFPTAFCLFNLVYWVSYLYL
Sequence (P62813 whole entry): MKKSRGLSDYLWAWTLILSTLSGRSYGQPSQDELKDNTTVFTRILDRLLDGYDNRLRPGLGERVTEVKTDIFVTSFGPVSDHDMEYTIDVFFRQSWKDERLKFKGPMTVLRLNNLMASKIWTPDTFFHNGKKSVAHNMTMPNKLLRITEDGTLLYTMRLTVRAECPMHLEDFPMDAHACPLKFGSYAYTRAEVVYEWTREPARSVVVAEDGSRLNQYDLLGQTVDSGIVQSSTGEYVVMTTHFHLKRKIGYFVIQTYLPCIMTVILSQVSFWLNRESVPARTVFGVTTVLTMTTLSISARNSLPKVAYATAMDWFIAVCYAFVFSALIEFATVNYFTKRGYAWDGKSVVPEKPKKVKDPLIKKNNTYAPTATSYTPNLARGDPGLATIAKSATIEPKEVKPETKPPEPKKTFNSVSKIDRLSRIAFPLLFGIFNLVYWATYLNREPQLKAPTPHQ
Sequence (P63138 whole entry): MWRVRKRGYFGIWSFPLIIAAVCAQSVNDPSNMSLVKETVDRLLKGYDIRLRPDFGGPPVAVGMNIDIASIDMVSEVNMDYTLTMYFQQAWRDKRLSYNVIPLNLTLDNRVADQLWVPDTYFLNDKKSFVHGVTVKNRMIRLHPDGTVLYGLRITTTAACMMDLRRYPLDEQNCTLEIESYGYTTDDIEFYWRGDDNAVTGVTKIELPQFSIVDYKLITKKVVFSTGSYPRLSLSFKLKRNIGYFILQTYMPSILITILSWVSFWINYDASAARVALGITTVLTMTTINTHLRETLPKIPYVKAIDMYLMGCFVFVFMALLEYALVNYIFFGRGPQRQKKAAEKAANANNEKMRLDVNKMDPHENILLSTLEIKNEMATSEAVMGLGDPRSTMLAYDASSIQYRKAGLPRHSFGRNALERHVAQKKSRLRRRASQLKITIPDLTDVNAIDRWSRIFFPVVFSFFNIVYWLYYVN
Assay: Displacement of [3H]Ro15-1788 from rat recombinant GABA alpha-1-beta-2-gamma-2 receptor expressed in HEK293 cells
Format: cell-based
Method in brief: (§5)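 Crude membranes from clonal mammalian cells expressing recombinant subtypes, grown in MEM/EBSS with 10% FCS at 37 °C, 5% CO2. Membranes resuspended in 10 mM potassium phosphate pH 7.4 with 100 mM KCl. Ki from three independent experiments run in triplicate, means ± SEM.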

SMILES | Ki [nM]
CCOc1ccc2nnc3c(I)cnn3c2c1 | 13.8
CCOc1ccc2n[n+]([O-])c3c(I)cnn3c2c1 | 2.6
CCOc1ccc2c(c1)n1ncc(I)c1n[n+]2[O-] | 4.1

Target: GABA A receptor alpha-3/beta-2/gamma-2 (Rattus norvegicus, UniProt P18508+P20236+P63138)
Sequence (P18508 whole entry): as the sequence (P18508 whole entry) above
Sequence (P20236 whole entry): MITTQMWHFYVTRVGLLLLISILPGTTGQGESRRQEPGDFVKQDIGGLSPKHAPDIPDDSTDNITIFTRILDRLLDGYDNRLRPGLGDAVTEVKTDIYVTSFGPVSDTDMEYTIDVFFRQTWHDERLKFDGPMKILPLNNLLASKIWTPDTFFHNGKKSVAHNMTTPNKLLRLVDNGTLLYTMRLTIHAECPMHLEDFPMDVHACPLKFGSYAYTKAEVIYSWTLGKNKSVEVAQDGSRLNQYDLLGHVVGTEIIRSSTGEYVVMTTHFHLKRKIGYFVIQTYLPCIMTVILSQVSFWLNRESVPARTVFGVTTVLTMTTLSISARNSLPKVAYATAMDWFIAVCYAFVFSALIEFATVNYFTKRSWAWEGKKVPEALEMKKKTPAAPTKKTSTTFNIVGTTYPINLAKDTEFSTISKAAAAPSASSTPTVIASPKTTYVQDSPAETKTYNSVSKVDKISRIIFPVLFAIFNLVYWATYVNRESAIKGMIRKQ
Sequence (P63138 whole entry): as the sequence (P63138 whole entry) above
Assay: Displacement of [3H]Ro15-1788 from rat recombinant GABA alpha-3-beta-2-gamma-2 receptor expressed in HEK293 cells
Format: cell-based
Method in brief: as §5

SMILES | Ki [nM]
CCOc1ccc2nnc3c(I)cnn3c2c1 | 133
CCOc1ccc2n[n+]([O-])c3c(I)cnn3c2c1 | 12.3
CCOc1ccc2c(c1)n1ncc(I)c1n[n+]2[O-] | 34

Test system: Mus musculus
Assay: Anticonvulsant activity against pentylenetetrazole-induced seizure in CD1 Albino mouse at 10 mg/kg, po
Format: functional
Method in brief: as §3

SMILES | Activity [%]
CCOc1ccc2nnc3c(I)cnn3c2c1 | 0
CCOc1ccc2n[n+]([O-])c3c(I)cnn3c2c1 | 12.5
CCOc1ccc2c(c1)n1ncc(I)c1n[n+]2[O-] | 0

Test system: Mus musculus
Assay: Anticonvulsant activity against pentylenetetrazole-induced seizure in CD1 Albino mouse assessed as latency at 3 mg/kg, po
Format: functional
Method in brief: as §3

SMILES | Activity [s]
CCOc1ccc2nnc3c(I)cnn3c2c1 | 237.7
CCOc1ccc2n[n+]([O-])c3c(I)cnn3c2c1 | 293.4

Test system: Mus musculus
Assay: Anticonvulsant activity against pentylenetetrazole-induced seizure in CD1 Albino mouse at 3 mg/kg, po
Format: functional
Method in brief: as §3

SMILES | Activity [%]
CCOc1ccc2nnc3c(I)cnn3c2c1 | 0
CN1C(=O)CN=C(c2ccccc2)c2cc(Cl)ccc21 [DIAZEPAM] | 100
CCOc1ccc2n[n+]([O-])c3c(I)cnn3c2c1 | 0
CCOc1ccc2c(c1)n1ncc(I)c1n[n+]2[O-] | 10

Test system: Mus musculus
Assay: Effect on learning and memory performance in CD1 Albino mouse assessed as cognition enhancement at 10 mg/kg, po
Format: functional, organism-based
Parameters: dose 10 mg/kg
Method in brief: as §4

SMILES | Activity
CCOc1ccc2n[n+]([O-])c3c(I)cnn3c2c1 | Active
CCOc1ccc2c(c1)n1ncc(I)c1n[n+]2[O-] | Active
